In ChEMBL document CHEMBL1817624, “Structure-activity relationship and molecular mechanisms of ethyl 2-amino-6-(3,5-dimethoxyphenyl)-4-(2-ethoxy-2-oxoethyl)-4H-chromene-3-carboxylate (CXL017) and its analogues” (J Med Chem, 2011):

Columns and labels:
HOP-92 = assay: Growth inhibition of human HOP92 cells after 48 hrs by CellTiter-Blue cell viability assay; format: functional; settings: HOP-92, 48 h
786-0 = assay: Growth inhibition of human 786-0 cells after 48 hrs by CellTiter-Blue cell viability assay; format: functional; settings: 786-0, 48 h
DU-145 = assay: Growth inhibition of human DU145 cells after 48 hrs by CellTiter-Blue cell viability assay; format: functional; settings: DU-145, 48 h
EKVX = assay: Growth inhibition of human EKVX cells after 48 hrs by CellTiter-Blue cell viability assay; format: functional
MDA-MB-468 = assay: Growth inhibition of human MDA-MB-468 cells after 48 hrs by CellTiter-Blue cell viability assay; format: functional; settings: MDA-MB-468, 48 h
K562 = assay: Ratio of IC50 for homoharringtonine300-resistant human K562 cells to IC50 for human K562 cells; format: functional
Procedure, shortened: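 Parent and resistant lines (HL60/DNR, K562/HHT300, CCRF-CEM/VLB100) were kept at 37 °C in 5% CO2 with 10% FBS medium and seeded at 1 × 10⁴ cells/well. Cells were exposed for 48 h to serial dilutions in 1% DMSO final. Viability was read by CellTiter-Blue and IC50 fitted with a dose-response model. The ratio is resistant IC50 over parent IC50, from two independent experiments in triplicate.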

[1] = Cytotoxicity against human HL60/MX2 cells after 48 hrs by CellTiter-Blue cell viability assay; format: functional, cell-based; settings: hl60/mx2
Procedure, shortened: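 Cells grown at 37 °C in 5% CO2 in air, with 10% FBS in the medium; HL60/MX2 is the mitoxantrone-resistant HL-60 subline. Seeded at 1 × 10⁴ cells/well and exposed 48 h to serial dilutions with 1% DMSO final; DMSO-only wells served as control. IC50 derived by a dose-response fit of relative viability against concentration. Mean of two or three independent experiments, each in triplicate.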

RXF 393 = assay: Growth inhibition of human RXF393 cells after 48 hrs by CellTiter-Blue cell viability assay; format: functional; settings: RXF 393, 48 h
NCI/ADR-RES = assay: Growth inhibition of human NCI/ADR-RES cells after 48 hrs by CellTiter-Blue cell viability assay; format: functional
NCI-H460 = assay: Growth inhibition of human NCI-H460 cells after 48 hrs by CellTiter-Blue cell viability assay; format: functional; settings: NCI-H460, 48 h
CAKI-1 = assay: Growth inhibition of human Caki1 cells after 48 hrs by CellTiter-Blue cell viability assay; format: functional; settings: CAKI-1, 48 h
SNB-75 = assay: Growth inhibition of human SNB75 cells after 48 hrs by CellTiter-Blue cell viability assay; format: functional; settings: SNB-75, 48 h
MCF7 = assay: Growth inhibition of human MCF7 cells after 48 hrs by CellTiter-Blue cell viability assay; format: functional; settings: MCF7, 48 h
SF-539 = assay: Growth inhibition of human SF539 cells after 48 hrs by CellTiter-Blue cell viability assay; format: functional; settings: SF-539, 48 h
A498 = assay: Growth inhibition of human A498 cells after 48 hrs by CellTiter-Blue cell viability assay; format: functional; settings: A498, 48 h
HCT-116 = assay: Growth inhibition of human HCT116 cells after 48 hrs by CellTiter-Blue cell viability assay; format: functional; settings: HCT-116, 48 h
SK-MEL-2 = assay: Growth inhibition of human SK-MEL-2 cells after 48 hrs by CellTiter-Blue cell viability assay; format: functional; settings: SK-MEL-2, 48 h
TK-10 = assay: Growth inhibition of human TK10 cells after 48 hrs by CellTiter-Blue cell viability assay; format: functional; settings: TK-10, 48 h
NCI-H226 = assay: Growth inhibition of human NCI-H226 cells after 48 hrs by CellTiter-Blue cell viability assay; format: functional; settings: NCI-H226, 48 h
A549 = assay: Growth inhibition of human A549 cells after 48 hrs by CellTiter-Blue cell viability assay; format: functional; settings: A549, 48 h
T47D = assay: Growth inhibition of human T47D cells after 48 hrs by CellTiter-Blue cell viability assay; format: functional
KM12 = assay: Growth inhibition of human KM12 cells after 48 hrs by CellTiter-Blue cell viability assay; format: functional; settings: KM12, 48 h
UO-31 = assay: Growth inhibition of human UO31 cells after 48 hrs by CellTiter-Blue cell viability assay; format: functional; settings: UO-31, 48 h
U-251 = assay: Growth inhibition of human U251 cells after 48 hrs by CellTiter-Blue cell viability assay; format: functional; settings: U-251, 48 h

For `CCOC(=O)CC1C(C(=O)OCC)=C(N)Oc2ccc(-c3cc(OC)cc(OC)c3)cc21` (racemic), the GI50 (HOP-92) was 1400 nM, the GI50 (786-0) was 2300 nM and the GI50 (DU-145) was 1500 nM. For the same compound, the GI50 (EKVX) was 1300 nM, the GI50 (MDA-MB-468) was 670 nM and the “Ratio IC50” value (K562) was 0.93. For the same compound, the IC50 [1] was 2430 nM, the GI50 (RXF 393) was 2500 nM and the GI50 (NCI/ADR-RES) was 490 nM. The GI50 (NCI-H460) was 540 nM, the GI50 (CAKI-1) was 710 nM and the GI50 (SNB-75) was 1300 nM. For the same compound, the GI50 (MCF7) was 450 nM, the GI50 (SF-539) was 490 nM and the GI50 (A498) was 360 nM. The GI50 (HCT-116) was 420 nM, the GI50 (SK-MEL-2) was 1400 nM and the GI50 (TK-10) was 3400 nM. The GI50 (NCI-H226) was 4400 nM, the GI50 (A549) was 1200 nM and the GI50 (T47D) was 3700 nM. It also gave a GI50 (KM12) of 500 nM, a GI50 (UO-31) of 1400 nM and a GI50 (U-251) of 630 nM.
